Key:
[1] = Aqueous solubility of the compound in phosphate buffer at pH 7.4 after 24 hrs by shake-flask method; type: physicochemical
Summary of the method: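 Dried compound equilibrated in aqueous phosphate buffer, pH 7.4, for 24 h at 25 °C. The dissolved portion was separated from the remaining solid and quantified by UPLC/MS/MS. QC samples were included in each run.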

[2] = Partition coefficient, log D of the compound at pH 7.4 after 30 mins by shake-flask method; type: physicochemical; conditions: octanol/water
Summary of the method: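 Octanol/pH 7.4 buffer shake-flask: compound in buffer plus octanol, shaken 30 min, then centrifuged. The aqueous layer was quantified by LC-UV against the solution before octanol addition to give D7.4. Runs were pools of 10 compounds including three QC compounds (cyclobenzaprine, nicardipine, caffeine).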

[3] = Fraction unbound in 10% human plasma after 18 hrs by LC-MS/MS analysis; type: ADME, cell-free
Summary of the method: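 Compound from DMSO stock was dialysed against buffer in 10% human plasma on a RED device for 18 h. Plasma and buffer samples were quantified by LC-MS/MS against a 7-point calibration curve in plasma. Samples were generally run in singlicate, in pools of up to 10 compounds. Propranolol, metoprolol and warfarin served as reference compounds in each run.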

[4] = Intrinsic clearance in human liver microsomes preincubated in presence of NADPH for 30 mins and measured up to 30 mins by LC-MS/MS analysis; type: ADME, microsome; conditions: read-out: CLH
Summary of the method: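 Compound from DMSO stock was incubated with human liver microsomes plus NADPH at 37 °C. Aliquots taken at 0.7, 5.8, 11.6, 17.2, 22.7 and 30 min were quenched with cold acetonitrile and centrifuged at 4 °C. Substrate loss was measured by LC-MS/MS, and Clint is given in µL/min/mg. Six isoform-specific P450/FMO marker substrates were included in each run.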

[5] = Intrinsic clearance in Han Wistar rat hepatocytes assessed as per million cells preincubated in presence of NADPH for 30 mins and measured up to 120 mins by LC-MS/MS analysis; type: ADME, cell-based, Hepatocyte; conditions: read-out: CLH
Summary of the method: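 Cryopreserved Han Wistar rat hepatocytes at 1x10^6 cells/mL were incubated with compound from DMSO stock at 37 °C. Samples were taken at 0.5, 5, 15, 20, 30, 45, 60, 80, 100 and 120 min and quenched with cold acetonitrile. After centrifugation at 4 °C, substrate disappearance was followed by LC-MS/MS. Clint is expressed in µL/min/10^6 cells.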

hERG (KCNH2) = hERG (KCNH2) (Homo sapiens, UniProt Q12809); test: Inhibition of human ERG at 10 uM relative to cisapride
Sequence of hERG (KCNH2) (Q12809 whole entry): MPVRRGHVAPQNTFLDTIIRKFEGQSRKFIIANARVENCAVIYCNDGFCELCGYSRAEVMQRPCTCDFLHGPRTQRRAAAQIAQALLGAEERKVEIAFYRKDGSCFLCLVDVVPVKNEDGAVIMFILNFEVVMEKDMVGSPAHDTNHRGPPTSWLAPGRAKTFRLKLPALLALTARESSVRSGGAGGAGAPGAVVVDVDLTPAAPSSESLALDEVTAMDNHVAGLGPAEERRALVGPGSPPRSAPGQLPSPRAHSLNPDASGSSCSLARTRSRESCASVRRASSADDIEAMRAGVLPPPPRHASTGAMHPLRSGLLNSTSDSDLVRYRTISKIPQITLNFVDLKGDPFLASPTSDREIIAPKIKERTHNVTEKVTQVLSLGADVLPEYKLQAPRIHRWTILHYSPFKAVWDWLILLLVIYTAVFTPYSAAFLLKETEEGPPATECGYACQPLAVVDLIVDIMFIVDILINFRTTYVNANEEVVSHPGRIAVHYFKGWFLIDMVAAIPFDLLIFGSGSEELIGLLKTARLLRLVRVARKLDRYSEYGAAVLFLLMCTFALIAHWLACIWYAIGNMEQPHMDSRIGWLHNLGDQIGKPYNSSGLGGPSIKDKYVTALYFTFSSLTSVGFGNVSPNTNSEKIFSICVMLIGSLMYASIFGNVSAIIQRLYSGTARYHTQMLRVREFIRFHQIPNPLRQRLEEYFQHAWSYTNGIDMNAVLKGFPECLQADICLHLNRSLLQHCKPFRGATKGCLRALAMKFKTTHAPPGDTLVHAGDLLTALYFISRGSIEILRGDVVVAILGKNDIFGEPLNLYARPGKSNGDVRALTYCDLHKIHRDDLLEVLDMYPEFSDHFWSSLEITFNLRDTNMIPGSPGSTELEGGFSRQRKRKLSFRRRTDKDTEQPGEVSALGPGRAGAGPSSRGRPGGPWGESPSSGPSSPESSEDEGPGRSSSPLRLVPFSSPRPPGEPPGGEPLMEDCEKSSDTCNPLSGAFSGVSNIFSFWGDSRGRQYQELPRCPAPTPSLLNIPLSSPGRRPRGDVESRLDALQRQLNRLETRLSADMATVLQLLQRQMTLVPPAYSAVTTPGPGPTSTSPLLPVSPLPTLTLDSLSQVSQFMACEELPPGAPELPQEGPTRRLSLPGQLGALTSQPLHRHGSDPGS

Row | solubility thermodynamic at 24 h [1] [µM] | logD at 0.5 h [2] | fraction unbound at 18 h [3] | microsomal CLint [4] [µL/min/mg] | hepatocyte CLint [5] [µL/min/1e6 cells] | Structure (SMILES) | inhibition at 10 µM (hERG (KCNH2)) [%]
1 | 782 | 1.8 | 0.45 | 13 | 82 | CCCCOc1cccc(CCNCC(=O)N(C)C)c1.Cl | 31
2 | 960 | 1.1 | 0.62 | 7 | 34 | CN(C)C(=O)CNCCc1cccc(OCCC(C)(F)F)c1.Cl | 35
3 | 1000 | 1.7 | 0.49 | 7 | 38 | CN(C)C(=O)CNCCc1cccc(OCCCC(C)(F)F)c1.Cl | 45

Second part, the compound before the results:

Row | Structure (SMILES) | solubility thermodynamic at 24 h [1] [µM] | logD at 0.5 h [2] | fraction unbound at 18 h [3] | microsomal CLint [4] [µL/min/mg] | hepatocyte CLint [5] [µL/min/1e6 cells] | inhibition at 10 µM (hERG (KCNH2)) [%]
4 | CN(C)C(=O)CNCCc1cccc(OCC(F)(F)C(F)(F)C(F)(F)C(F)(F)F)c1.Cl | 955 | – | – | – | – | –
5 | CN(C)C(=O)CNCCc1cccc(OCC(F)(F)C(F)(F)C(F)(F)F)c1.Cl | 952 | 2.5 | 0.2 | 8 | 20 | 57
6 | CN(C)C(=O)CNCCc1cccc(OCC(F)(F)C(C)(F)F)c1.Cl | 929 | 1.6 | 0.51 | 10 | 32 | 41
7 | CCCCCOc1cccc(CCNCC(=O)N(C)C)c1.Cl | 779 | 2.3 | 0.23 | 29 | 91 | 70
8 | CN(C)C(=O)CNCCc1cccc(OCC(F)(F)C(F)(F)C(C)(F)F)c1.Cl | 946 | 2.2 | 0.25 | 9 | 64 | 63
